# Test results reported in ChEMBL document CHEMBL1158346, “Synthesis and antioxidant potential of novel synthetic benzophenone analogues” (Eur J Med Chem, 2009).
# The source made the active and inactive calls. The calls are words filed in the database; no cut-off is given here.
# What was measured:
# [1] = Antioxidant activity assessed as Fe2+ formation per nmol of compound by FRAP assay; type: functional
# Summary of the method: (§1)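 FRAP method: working reagent of acetate buffer, TPTZ solution and FeCl₃·6H₂O solution (25:2.5:2.5 by volume), warmed 30 min at 37 °C before addition. Absorbance read after 30 min at 30 s intervals. Trolox as reference antioxidant. Output is the antioxidant ratio, nmol Fe²⁺ per nmol compound, mean ± SD, n = 3.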
# MCF7 [2] = test: Cytotoxicity against human MCF7 cells after 48 hrs by MTT assay; type: functional, cell-based; details: MCF7, 48 h
# Summary of the method: (§2)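 Cells seeded at 1 ×10⁴ per well and allowed 24 h, then exposed 48 or 72 h. Medium replaced with fresh medium containing MTT at 0.5 mg/ml final, 3 h at 37 °C. MCF7 in phenol red-free RPMI-1640 with 10% FBS; hTERT-HME1 in RPMI-1640/mammary epithelial growth medium 90:10. IC₂₀ and IC₅₀ are means of 8 assays ± SD.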
# [3] = Cytotoxicity against hTERT-HME1 cells after 72 hrs by MTT assay; type: cell-based, Homo sapiens; details: for IC50: Homo sapiens, HME1, 72 h; for IC20 at 72 h: human, hTERT-HME1 cells; summary of the method: as §2
# [4] = Cytotoxicity against hTERT-HME1 cells after 48 hrs by MTT assay; type: cell-based, Homo sapiens; details: for IC50: Homo sapiens, HME1, 48 h; for IC20 at 48 h: human, hTERT-HME1 cells; summary of the method: as §2
# [5] = Antioxidant activity assessed as Fe2+ formation per nmol of compound by FRAP assay relative to trolox; type: functional; summary of the method: as §1
# MCF7 [6] = test: Cytotoxicity against human MCF7 cells after 72 hrs by MTT assay; type: functional, cell-based; details: MCF7, 72 h; summary of the method: as §2
# [7] = Antioxidant activity in 2',7'-dichlorodihydrofluorescein diacetate-treated hTERT-HME1 cells assessed as reduction of H2O2 production at 100 uM during after 24 hrs by FACS analysis; type: functional, Homo sapiens; parameters: scale not given: the % may be the effect or the level left
# Summary of the method: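 Mammary cells seeded at 0.75 ×10⁶ per 100-mm dish. Exposed to test agent or Trolox at […] (unit as printed) for 4, 8, 12, 24 and 48 h. Loaded with H₂DCFDA 15 min at 37 °C. Detached plus adherent cells resuspended in PBS; DCF read in FL1 on a FACScan. Output is the ratio of treated to DMSO-control fluorescence, mean ± SD, n = 3.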
smiles,measurement,setting,value
O=C(c1ccc(O)c(O)c1)c1ccc2sc(=O)[nH]c2c1,Activity,[1],6.1 nmol
same,IC20,MCF7 [2],12.1 µM
same,IC50,MCF7 [2],43.6 µM
same,IC50,[3],116 µM
same,IC20 at 72 h,[3],33.8 µM
same,IC50,[4],155 µM
same,IC20 at 48 h,[4],43.5 µM
same,Ratio,[5],2
same,IC20,MCF7 [6],8.3 µM
same,IC50,MCF7 [6],28.1 µM
Cc1c(C)c2c(c(C)c1O)CCC(C)(C(=O)O)O2 (stereo not given) [TROLOX],Activity,[7],20%
O=C(c1ccc(O)cc1)c1ccc2sc(=O)[nH]c2c1,Activity,[1],inactive
same,IC20,MCF7 [2],44.5 µM
same,IC50,MCF7 [2],121 µM
same,IC50,[3],111 µM
same,IC20 at 72 h,[3],78.4 µM
same,IC50,[4],109 µM
same,IC20 at 48 h,[4],73.1 µM
same,IC20,MCF7 [6],37.8 µM
same,IC50,MCF7 [6],95.9 µM
